Data: ChEMBL document CHEMBL3804761, “Synthesis of a stable and orally bioavailable englerin analogue” (Bioorg Med Chem Lett, 2016)

Experiments:
Assay type in all cases: functional
NCI-H322M [1] = assay: Growth inhibition of human NCI-H322M cells assessed as cell growth at 10 uM incubated for 48 hrs by sulforhodamine B assay relative to control; conditions: read-out: Activity
Procedure, shortened: (§1)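 Run in the standard NCI 60-cell-line screen. Cells were exposed to drug for two days, and the read-out was sulforhodamine B staining. Compound was tested at a single final concentration of 10 µM in every line, and results are reported as growth percent.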

[2] = Growth inhibition of human OVCAR8 cells assessed as cell growth at 10 uM incubated for 48 hrs by sulforhodamine B assay relative to control; conditions: OVCAR-8, 48 h, read-out: Activity; procedure, shortened: as §1
[3] = Growth inhibition of human SKOV3 cells assessed as cell growth at 10 uM incubated for 48 hrs by sulforhodamine B assay relative to control; conditions: SK-OV-3, 48 h, read-out: Activity; procedure, shortened: as §1
CCRF-CEM [4] = assay: Growth inhibition of human CCRF-CEM cells assessed as cell growth at 10 uM incubated for 48 hrs by sulforhodamine B assay relative to control; conditions: read-out: Activity
Procedure, shortened: (§2)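 Single-dose screen in the NCI 60-cell-line panel at one final concentration of 10 µM. Two-day drug exposure with a sulforhodamine B endpoint. Values are growth percent for each cell line.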

SK-MEL-28 = assay: Growth inhibition of human SK-MEL-28 cells assessed as cell growth at 10 uM incubated for 48 hrs by sulforhodamine B assay relative to control; conditions: SK-MEL-28, 48 h, read-out: Activity; procedure, shortened: as §1
[5] = Growth inhibition of human OVCAR5 cells assessed as cell growth at 10 uM incubated for 48 hrs by sulforhodamine B assay relative to control; conditions: OVCAR-5, 48 h, read-out: Activity; procedure, shortened: as §1
NCI-H460 [6] = assay: Growth inhibition of human NCI-H460 cells assessed as cell growth at 10 uM incubated for 48 hrs by sulforhodamine B assay relative to control; conditions: NCI-H460, 48 h, read-out: Activity; procedure, shortened: as §1
A498 = assay: Growth inhibition of human A498 cells assessed as cell growth at 10 uM incubated for 48 hrs by sulforhodamine B assay relative to control; conditions: A498, 48 h, read-out: Activity
[7] = Growth inhibition of human OVCAR4 cells assessed as cell growth at 10 uM incubated for 48 hrs by sulforhodamine B assay relative to control; conditions: OVCAR-4, 48 h, read-out: Activity; procedure, shortened: as §1
[8] = Growth inhibition of human OVCAR3 cells assessed as cell growth at 10 uM incubated for 48 hrs by sulforhodamine B assay relative to control; conditions: OVCAR-3, 48 h, read-out: Activity; procedure, shortened: as §1
NCI-H23 = assay: Growth inhibition of human NCI-H23 cells assessed as cell growth at 10 uM incubated for 48 hrs by sulforhodamine B assay relative to control; conditions: NCI-H23, 48 h, read-out: Activity; procedure, shortened: as §1
[9] = Growth inhibition of human HL-60(TB) cells assessed as cell growth at 10 uM incubated for 48 hrs by sulforhodamine B assay relative to control; conditions: HL-60, 48 h, read-out: Activity; procedure, shortened: as §2
[10] = Growth inhibition of human HCC2998 cells assessed as cell growth at 10 uM incubated for 48 hrs by sulforhodamine B assay relative to control; conditions: HCC 2998, 48 h, read-out: Activity; procedure, shortened: as §2
[11] = Growth inhibition of human SW620 cells assessed as cell growth at 10 uM incubated for 48 hrs by sulforhodamine B assay relative to control; conditions: SW-620, 48 h, read-out: Activity; procedure, shortened: as §1
[12] = Growth inhibition of human HOP92 cells assessed as cell growth at 10 uM incubated for 48 hrs by sulforhodamine B assay relative to control; conditions: HOP-92, 48 h, read-out: Activity; procedure, shortened: as §2
NCI-H522 = assay: Growth inhibition of human NCI-H522 cells incubated for 48 hrs by sulforhodamine B assay; conditions: NCI-H522, 48 h
Procedure, shortened: (§3)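 NCI 60-cell-line panel, standard protocol. Cells exposed to compound for two days, growth read by sulforhodamine B staining. Tested at five 10-fold dilutions, top concentration 100 µM, to give dose-response curves.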

[13] = Growth inhibition of human OVCAR8 cells incubated for 48 hrs by sulforhodamine B assay; conditions: OVCAR-8, 48 h; procedure, shortened: as §3
[14] = Growth inhibition of human TK10 cells incubated for 48 hrs by sulforhodamine B assay; conditions: TK-10, 48 h
Procedure, shortened: (§4)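 Tested in the standard NCI 60-cell-line protocol with two-day drug exposure and a sulforhodamine B endpoint. Compounds were first screened at a single final concentration of 10 µM, reported as growth percent. They were then run as five 10-fold dilutions starting from a high concentration of 100 µM to give dose-response curves.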

CCRF-CEM [15] = assay: Growth inhibition of human CCRF-CEM cells incubated for 48 hrs by sulforhodamine B assay; procedure, shortened: as §3
A549 = assay: Growth inhibition of human A549/ATCC cells incubated for 48 hrs by sulforhodamine B assay; conditions: A549, 48 h; procedure, shortened: as §3
[16] = Growth inhibition of human SF539 cells incubated for 48 hrs by sulforhodamine B assay; conditions: SF-539, 48 h; procedure, shortened: as §3
[17] = Growth inhibition of human SF268 cells incubated for 48 hrs by sulforhodamine B assay; conditions: SF-268, 48 h; procedure, shortened: as §3
NCI-H322M [18] = assay: Growth inhibition of human NCI-H322M cells incubated for 48 hrs by sulforhodamine B assay; procedure, shortened: as §3
[19] = Growth inhibition of human Hs 578T cells incubated for 48 hrs by sulforhodamine B assay
[20] = Growth inhibition of human SF295 cells incubated for 48 hrs by sulforhodamine B assay; conditions: SF-295, 48 h; procedure, shortened: as §3
[21] = Growth inhibition of human UO31 cells incubated for 48 hrs by sulforhodamine B assay; conditions: UO-31, 48 h; procedure, shortened: as §4
NCI-H460 [22] = assay: Growth inhibition of human NCI-H460 cells incubated for 48 hrs by sulforhodamine B assay; conditions: NCI-H460, 48 h; procedure, shortened: as §3
[23] = Growth inhibition of human OVCAR3 cells incubated for 48 hrs by sulforhodamine B assay; conditions: OVCAR-3, 48 h; procedure, shortened: as §3
[24] = Growth inhibition of human SNB75 cells incubated for 48 hrs by sulforhodamine B assay; conditions: SNB-75, 48 h; procedure, shortened: as §4
[25] = read-out: pLC50 (the source's name) (converted)

`CC(C)[C@@]12C[C@@H](NC(=O)CF)[C@@](C)(O1)[C@@H]1CC[C@@H](C)[C@H]1[C@@H]2OC(=O)/C=C/c1ccccc1` gave a growth at 10 µM (NCI-H322M [1]) of 97.4%, a growth at 10 µM [2] of 107% and a growth at 10 µM [3] of 91.3%. It also gave a growth at 10 µM (CCRF-CEM [4]) of 88.6%, a growth at 10 µM (SK-MEL-28) of 110% and a growth at 10 µM [5] of 102%. The growth at 10 µM (NCI-H460 [6]) was 104%, the growth at 10 µM (A498) was 83% and the growth at 10 µM [7] was 105%. The growth at 10 µM [8] was 115%, the growth at 10 µM (NCI-H23) was 102% and the growth at 10 µM [9] was 105%. It also gave a growth at 10 µM [10] of 107%, a growth at 10 µM [11] of 101% and a growth at 10 µM [12] of 75.8%.
Molecule `CC(C)[C@@]12C[C@@H](NC(=O)CO)[C@@](C)(O1)[C@@H]1CC[C@@H](C)[C@H]1[C@@H]2OC(=O)c1ccc2ccccc2c1` has a GI50 (NCI-H522) of 15.5 µM, an LC50 (NCI-H522) of 56.2 µM and a TGI (NCI-H522; read-out: pTGI (converted)) of 29.5 µM. It also gave a GI50 [13] of 6.46 µM, an LC50 (concentration killing 50% of cells) [13] of 60.3 µM and a TGI ([13]; read-out: pTGI (converted)) of 22.4 µM. It also gave a GI50 [14] of 19.1 µM, a CC50 [14, 25] of 60.3 µM and a TGI ([14]; read-out: pTGI (converted)) of 33.9 µM. The GI50 (CCRF-CEM [15]) was 15.8 µM, the CC50 (CCRF-CEM [15]; [25]) was 75.9 µM and the TGI (CCRF-CEM [15]; read-out: pTGI (converted)) was 34.7 µM. The growth at 10 µM (NCI-H322M [1]) was 89.5%, the growth at 10 µM [2] was 51.3% and the GI50 (A549) was 14.8 µM. For the same molecule, the LC50 (A549) was 63.1 µM, the TGI (A549; read-out: pTGI (converted)) was 30.2 µM and the growth at 10 µM [3] was 96.4%. It also gave a GI50 [16] of 15.5 µM, an LC50 [16] of 55 µM and a TGI ([16]; read-out: pTGI (converted)) of 29.5 µM. For the same molecule, the growth at 10 µM (SK-MEL-28) was 93.2%, the GI50 [17] was 13.5 µM and the LC50 (lethal concentration, 50% net cell kill) [17] was 57.5 µM. It also gave a TGI ([17]; read-out: pTGI (converted)) of 28.2 µM, a growth at 10 µM [5] of 84.5% and a growth at 10 µM (NCI-H460 [6]) of 92.6%. For the same molecule, the growth at 10 µM (A498) was -15.2%, the growth at 10 µM [7] was 82.2% and the GI50 (NCI-H322M [18]) was 13.5 µM. The LC50 (NCI-H322M [18]) was 52.5 µM, the TGI (NCI-H322M [18]; read-out: pTGI (converted)) was 26.9 µM and the GI50 ([19]; read-out: GI50) was 2.23 µM. The GI50 ([19]; read-out: pGI50 (converted)) was 2.24 µM, the CC50 [19, 25] was > 100 µM and the TGI ([19]; read-out: pTGI (converted)) was 8.91 µM. For the same molecule, the growth at 10 µM [8] was 98.8%, the GI50 [20] was 16.2 µM and the LC50 (concentration causing 50% net cell kill) [20] was 57.5 µM. The TGI ([20]; read-out: pTGI (converted)) was 30.2 µM, the growth at 10 µM (NCI-H23) was 80.2% and the growth at 10 µM [9] was 99.3%. The growth at 10 µM [10] was 105%, the GI50 [21] was 11.5 µM and the CC50 [21, 25] was 50.1 µM. For the same molecule, the TGI ([21]; read-out: pTGI (converted)) was 24 µM, the growth at 10 µM [11] was 96.2% and the GI50 (NCI-H460 [22]) was 20.4 µM. For the same molecule, the CC50 (NCI-H460 [22]; [25]) was 79.4 µM, the TGI (NCI-H460 [22]; read-out: pTGI (converted)) was 40.7 µM and the GI50 [23] was 17 µM. It also gave an LC50 [23] of 57.5 µM, a TGI ([23]; read-out: pTGI (converted)) of 30.9 µM and a GI50 [24] of 13.2 µM. It also gave an LC50 [24] of 56.2 µM and a TGI ([24]; read-out: pTGI (converted)) of 27.5 µM.
